Screening results deposited in PubChem BioAssay by several laboratories.
MC4R ag barr = activates human MC4R beta-arrestin recruitment; P32245; 360,000 compounds, 0.98% hits; U2OS MC4R beta-arrestin complementation, luminescence; percent of melanotan II response, DMSO zero; activation, % at 8.9 µM;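 active = activation above a per-plate cutoff, the mean activation of sample wells on that plate plus 3 SD, cut at about 8% in these data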
Target sequence (P32245 whole entry, looked up): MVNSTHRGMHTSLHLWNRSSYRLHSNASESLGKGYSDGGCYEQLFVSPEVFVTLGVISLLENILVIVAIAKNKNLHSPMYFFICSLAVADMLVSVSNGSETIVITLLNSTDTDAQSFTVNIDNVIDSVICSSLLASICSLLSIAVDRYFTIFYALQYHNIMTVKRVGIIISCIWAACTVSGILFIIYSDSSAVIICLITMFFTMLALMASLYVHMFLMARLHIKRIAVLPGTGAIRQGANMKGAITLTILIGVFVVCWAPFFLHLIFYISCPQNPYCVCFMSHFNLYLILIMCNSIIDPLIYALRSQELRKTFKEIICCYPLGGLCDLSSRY
Myeloid diff MLP = myeloid differentiation induction. calls only at 10 µM. 360,000 compounds, 1% hits. ER-HoxA9 myeloid progenitors, lysozyme-GFP differentiation, flow cytometry. AID 624256;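 active = normalized GFP-positive differentiation at or above the plate's own cutoff, the solvent-only control mean plus 3 SD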;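 note: cells exposed to compound for four days before flow analysis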
Granule exo inh = blocks lytic granule exocytosis | TALL-104 LAMP-1 surface exposure, flow cytometry; cells stimulated with thapsigargin and PMA | inhibition, % at 10 µM | 360,000 compounds, 0.66% hits;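 active = inhibition above about 55%, limit read from the data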
EBI2 block = EBI2 (human) antagonism; 360,000 compounds, 0.81% hits; P32249; EBI2 beta-arrestin recruitment, luminescence, 7a,25-OHC stimulated; inhibition, % at 5 µM; AID 651636; in the data active = inhibition above about 38%;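 note: enzyme fragment complementation signal reports receptor beta-arrestin coupling in cells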
MC4R antagonist = human MC4R antagonism in cAMP assay. P32245. AID 540295. MC4R-expressing cells, MTII-stimulated cAMP, LANCE TR-FRET. inhibition, % at 6.5 µM. 360,000 compounds, 0.48% hits;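 active = inhibition above its plate's cutoff, the mean of tested wells on that plate plus 3 SD, cut at about 29% in these data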
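system = U2OS cells with stable human MC4R expression | also added = Melanotan II challenge after compound preincubation | dosing = one concentration, 6.5 µM nominal | incubation = compound 30 min, challenge 1 h, detection 1 h | measured by = TR-FRET with Eu-cAMP and labeled anti-cAMP, 671 nm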
Myeloid diff CP1 = compounds promoting myeloid differentiation; shares compounds with Myeloid diff MLP; ER-HoxA9 myeloid progenitors, GFP/Mac1 double-positive flow; calls only; 2,300 compounds, 2% hits; AID 651706;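 active = share of green or green-and-red cells above 9 and 9% in run 1 or 4 and 3% in run 2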
GFP autofluor = compound fluorescence in myeloid differentiation counter-screen; shares compounds with Myeloid diff MLP; ER-HoxA9 myeloid progenitors, no estrogen, GFP autofluorescence flow cytometry; vehicle wells 0%, positive control 100%; fluorescence response, % (no concentration beside the values); 2,300 compounds, 7.4% hits;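 active = over 5% cells positive for green fluorescent reporter, or over 2% positive for both it and APC stain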
Each line names hits and unclear results; the compound was inactive in the other large screens (follow-up assays come after a bar, where shown). In the library only some 3.7% were active in any assay of this set; here they are far more common.

COc1ccc(S(=O)(=O)N2CCN(CCOc3ccccc3Cl)CC2)cc1OC	none | Myeloid diff CP1 inactive | GFP autofluor inactive
COc1ccccc1-n1cnc2cc(NC(=O)c3ccco3)ccc21	Myeloid diff MLP active | Myeloid diff CP1 inactive | GFP autofluor inactive
COc1ccc(C(CNC(=O)COc2ccccc2C#N)N2CCOCC2)cc1 (stereo not given)	Myeloid diff MLP active | Myeloid diff CP1 inactive | GFP autofluor inactive
COc1ccc(CC(=O)NNC(=O)c2c(-c3ccccc3Cl)noc2C)cc1OC	none
CC1=C2C3OC(=O)C(C)C3CCC2(C)C=C(Br)C1=O (stereo not given)	none
OCCC1CN(Cc2cccn2-c2ccccn2)CCN1C1CCCC1 (stereo not given)	none
CCOc1ccc(C(=O)C[n+]2cccc3cc(C)ccc32)cc1	Myeloid diff MLP active | Myeloid diff CP1 inactive | GFP autofluor 54
Cc1cccc(NC(=S)N/N=C/c2ccc([N+](=O)[O-])s2)c1	none | Myeloid diff CP1 inactive | GFP autofluor 62
Cc1ccc(S(=O)(=O)N(Cc2cc3cccc(C)c3[nH]c2=O)c2ccccc2)cc1	Myeloid diff MLP active | Myeloid diff CP1 inactive | GFP autofluor inactive
O=[N+]([O-])c1ccc(O)c(CN2CCCCCC2)c1	none | Myeloid diff CP1 inactive | GFP autofluor inactive
O=C(C1=C(O)C(=O)N(CCCN2CCOCC2)C1c1ccccn1)c1cc2ccccc2o1 (stereo not given)	none | Myeloid diff CP1 inactive | GFP autofluor inactive
O=C1c2ccccc2C(=O)N1CCCc1cn(C[C@H]2CC[C@H](Cn3cc(CCCN4C(=O)c5ccccc5C4=O)nn3)O2)nn1	none
CCOc1cc(C(=O)Nc2ccc(C)cc2O)ccc1OCC(=O)N1CCOCC1	Myeloid diff MLP active | Myeloid diff CP1 inactive | GFP autofluor inactive
CC(C)C[C@H]1CN(CCCC[C@@H]2CNC(=O)C(=O)N2CCc2ccccc2)C(=O)C(=O)N1CCc1ccc(O)cc1	none (no result: MC4R ag barr, MC4R antagonist)
Cc1c(Cl)cccc1NC(=O)c1ncn[nH]1	none
CC(=O)Oc1ccc(/C=C2/SC(=S)N(Cc3ccccc3)C2=O)cc1	Myeloid diff MLP active, Granule exo inh inconclusive | Myeloid diff CP1 inactive | GFP autofluor 38
Cc1cccc(N2CCN(C(=O)C3CCN(S(=O)(=O)N4CCOCC4)CC3)CC2C)c1 (stereo not given)	Myeloid diff MLP active | Myeloid diff CP1 inactive | GFP autofluor inactive
Oc1ccc(/C=C/c2ccc3ccccc3n2)cc1	Myeloid diff MLP active | Myeloid diff CP1 inactive | GFP autofluor 20
COc1ccccc1N1CCN(C(c2ccc(N(C)C)cc2)c2nnnn2CCc2ccccc2)CC1 (stereo not given)	Myeloid diff MLP active | Myeloid diff CP1 inactive | GFP autofluor 8.2
CC(=O)N1c2ccc(S(=O)(=O)NCCC(=O)Nc3ccc(F)cc3C)cc2CC1C (stereo not given)	none
Cc1nnc2n(-c3ccccc3)c(=O)c3c4c(sc3n12)COC(C)(C)C4	none
O=C(Nc1ccccc1)C(Cc1ccccc1)NC(=O)C12CC3CC(CC(C3)C1)C2 (stereo not given)	Myeloid diff MLP active | Myeloid diff CP1 inactive | GFP autofluor inactive
O/C=c1\ccc2cccc3nc(C(F)(F)F)nc1c23	none | Myeloid diff CP1 inactive | GFP autofluor inactive
COc1cc2ncnc(NCc3ccccc3)c2cc1OC	none
CCOC(=O)Cc1cnc(NC(=O)NC(C(=O)OCC)(c2ccccc2)C(F)(F)F)s1 (stereo not given)	none | Myeloid diff CP1 inactive | GFP autofluor inactive
Cc1ccc(CNC(=O)Cn2ccc3cc(S(=O)(=O)N4CCCCCC4)ccc32)cc1	none
CCCCN(C(=O)C(C)(C)Oc1ccc(Cl)cc1)c1c(N)n(CCC)c(=O)[nH]c1=O	none
CCCC1NC(=O)c2cccnc2-n2c1nc1ccc(Br)cc1c2=O (stereo not given)	none
CCN1/C(=C\C=C2\C(=O)N(C)C(=S)N2C)Sc2ccccc21	none | Myeloid diff CP1 inactive | GFP autofluor inactive
CCOC(=O)/C=C1/N(C)c2ccccc2C1(C)C	none
Cc1ccc2c(c1)N(CC(=O)NCC(C)c1ccccc1)C(=O)c1cccnc1O2 (stereo not given)	none
Cc1ccc(-n2c(Cc3cccn3C)nnc2SCC(=O)Nc2ccc3c(c2)OCO3)cc1	none
